Where a SMILES comes first, the peptide text is derived from it. Where no end group is shown, it is not given here.
How the values were obtained:
[1] = system: SCF^Skp2 (p27 ubiquitination); experiment: In vitro p27 ubiquitination assay; assay type: biochemical; conditions: E1, hCdc34 (E2), Cks1, p27 phosphorylated by cyclin E-Cdk2, SCF^Skp2; 2 hrs, 30°C; Figure S3
[2] = biological target: SCF^Fbx4 (Fbx4-dependent TRF1 ubiquitination) (UniProt P54274); experiment: In vitro TRF1 ubiquitination assay; assay type: biochemical; conditions: versus wild-type peptide (IC50 = 205.9 µM)
Procedure, shortened: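 TRF1ΔMyb (E. coli; Ni-NTA, tag cleaved, gel filtration, Mono-Q/Mono-S) was prelabelled with GST-cyclin B/Cdk1 in 50 mM Tris pH 8.0, 10 mM MgCl2, 10 mM ATP and 2 µCi [γ-33P]ATP for 1 hr, then kinase-depleted on glutathione resin. It was incubated with E1, UbcH5a, SCFFbx4, ubiquitin, methylated ubiquitin, energy-regenerating system and increasing peptide at 30°C for 2.5 hrs. SDS-PAGE and phosphorimaging followed. IC50 came from loss of polyubiquitination.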

[3] = biological target: T1, TRF1_(TRFH) (residues 58-268) (UniProt P54274 58-268); experiment: fluorescence polarisation
T1 sequence (looked up): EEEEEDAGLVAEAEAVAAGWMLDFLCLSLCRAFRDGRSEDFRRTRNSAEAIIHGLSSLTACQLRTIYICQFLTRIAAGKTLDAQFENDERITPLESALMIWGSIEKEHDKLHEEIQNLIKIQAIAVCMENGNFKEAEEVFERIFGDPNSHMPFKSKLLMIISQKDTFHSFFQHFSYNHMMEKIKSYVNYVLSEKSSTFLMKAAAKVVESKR

Molecule | effect on the ubiquitination of p27 [1] | decrease of IC50 compared to wild-type peptide [2] | Kd [3]
CC[C@H](C)[C@H](NC(=O)[C@@H]1CCCN1C(=O)[C@@H](N)CCSC)C(=O)N[C@@H](Cc1ccccc1)C(=O)N[C@@H](Cc1c[nH]c2ccccc12)C(=O)N[C@@H](CCCCN)C(=O)N[C@@H](Cc1ccccc1)C(=O)N[C@@H](Cc1c[nH]cn1)C(=O)N[C@@H](CCCNC(=N)N)C(=O)N[C@@H](CCSC)C(=O)N[C@@H](CO)C(=O)N[C@@H](CCCCN)C(=O)N[C@@H](CCSC)C(=O)NCC(=O)N[C@H](C(=O)NCC(N)=O)[C@@H](C)O [Design 1] (H-MPIFWKFHRMSKMGTG-NH2) | no effect | more than 6 fold | 
KKMDVCGGLSD-NH2 (also: 7-hydroxycoumarin-3-carboxylic acid label, position not given here) [Control 2] |  |  | > 10000 µM
MPIFWKFHRMSKMGTG-NH2 (designed binder, also: 7-hydroxycoumarin-3-carboxylic acid label, position not given here) [Design 1] |  |  | 23.3 µM
MPIFWKAHRMSKMGTG-NH2 (designed binder, also: 7-hydroxycoumarin-3-carboxylic acid label, position not given here) [Design 3] |  |  | 17.3 µM
MPIAWKFHRMSKMGTG-NH2 (designed binder, also: 7-hydroxycoumarin-3-carboxylic acid label, position not given here) [Design 2] |  |  | 47.8 µM
SMTWRGKPAHMIFGKM-NH2 (also: 7-hydroxycoumarin-3-carboxylic acid label, position not given here) [Control 1] |  |  | > 250 µM
MPCFYLAHEL-NH2 (also: 7-hydroxycoumarin-3-carboxylic acid label, position not given here) [Wild-Type peptide (Fbx4 residues 339-348)] |  |  | 41.8 µM
